Results gathered from unrelated publications.
Lines come from different studies, so protocols differ. Values after ≈ are worked out from the molar mass of the structure shown.
Organism: Mycobacterium tuberculosis variant bovis BCG
Effect on: microbial growth

SMILES	strain	time	endpoint	result
C=CC(c1ccc(-c2ccc(OC)c(OC)c2)cc1)n1ccnc1 (stereo not drawn)	BCG		MIC50	> 100 µM
c1ccc(COc2ccc(CNCc3cccnc3)cc2)cc1	ATCC35734 BCG		MIC	> 62.5 µM
Nc1nccnc1C(=O)O	ATCC35734 BCG	5 days	IC50	800 µM
c1ccc(COc2ccc(CNCc3ccncc3)cc2)cc1	ATCC35734 BCG		MIC	> 62.5 µM
C=CC(c1ccc(-c2ccc3c(c2)OCO3)cc1F)n1ccnc1 (stereo not drawn)	BCG		MIC50	> 30 µM
Clc1cccc(COc2ccccc2CNCc2ccncc2)c1	ATCC35734 BCG		MIC	> 62.5 µM
COc1ccc(C=CC(=O)c2ccccc2C)cc1OC	BCG	7 days	MIC	50 µg/mL
Clc1ccc(COC(Cn2ccnc2)c2ccc(Cl)cc2Cl)cc1 (stereo not drawn)	BCG		MIC50	12.7 µM (≈ 4.85 µg/mL)
CCCCCCn1c2c([n+](C3CCC4(CCCCC4)CC3)c1C)C(=O)c1ccccc1C2=O	BCG	5 days	MIC50	0.08 µM
COc1ccc(C=CC(=O)c2ccc(Br)cc2)cc1OC	BCG	7 days	MIC	12.5 µg/mL
C=CC(c1ccc(-c2ccc(O)c(Cl)c2)cc1)n1ccnc1 (stereo not drawn)	BCG		MIC50	49.9 µM (≈ 15.5 µg/mL)
COc1ccc(C(=O)C=Cc2ccc(OC)c(OC)c2)cc1	BCG	7 days	MIC	50 µg/mL
NNC(=O)c1ccncc1	ATCC35734 BCG		MIC	≤ 0.25 µM
COc1ccc(C=CC(=O)c2ccc(Cl)cc2)cc1OC	BCG	7 days	MIC	200 µg/mL
CCCNc1cnc(C(=O)O)cn1	ATCC35734 BCG	5 days	IC50	700 µM
